Results collected from several papers.
Protocols differ between the studies behind these lines.
FLT3 R834Q: Receptor-type tyrosine-protein kinase FLT3 (FLT3, Homo sapiens, UniProt P36888, R834Q)
FLT3 D835H: Receptor-type tyrosine-protein kinase FLT3 (FLT3, Homo sapiens, UniProt P36888, D835H)
FLT3 K663Q: Receptor-type tyrosine-protein kinase FLT3 (FLT3, Homo sapiens, UniProt P36888, K663Q)
FLT3 D835Y: Receptor-type tyrosine-protein kinase FLT3 (FLT3, Homo sapiens, UniProt P36888, D835Y)
FLT3: Receptor-type tyrosine-protein kinase FLT3 (FLT3, Homo sapiens, UniProt P36888)
FLT3 N841I: Receptor-type tyrosine-protein kinase FLT3 (FLT3, Homo sapiens, UniProt P36888, N841I)
FLT3 autoinhibited: Receptor-type tyrosine-protein kinase FLT3, autoinhibited (FLT3, Homo sapiens, UniProt P36888)
FLT3 D835V: Receptor-type tyrosine-protein kinase FLT3 (FLT3, Homo sapiens, UniProt P36888, D835V)

Compound	target	assay	conditions	remaining binding
Cc1noc([C@H]2C[C@@H](c3ccc(C(F)(F)F)cc3)CN(C(=O)N3CCS(=O)(=O)C3)C2)n1	FLT3 R834Q	cell-free assay, competition with immobilised ligand	1 µM	91%
O=C(c1ccc(Nc2ncc(Cl)c(-c3cc4ccccc4s3)n2)cc1)N1CCC(N2CCCC2)CC1	FLT3 D835H	binding, competition with immobilised ligand	1 µM	2.4%
CN(c1nccc(-c2cnn3ncccc23)n1)C1CC1	FLT3 K663Q	binding	1 µM	83%
NS(=O)(=O)c1cc(NC(=O)Cc2ccccc2)ccc1Oc1cccc(Cl)c1	FLT3 K663Q	cell-free assay, competition with immobilised ligand	1 µM	99%
O=C(NCCCN1CCOCC1)c1ccc(Nc2ncc(Cl)c(-c3ccc(Cl)s3)n2)cc1	FLT3 D835Y	binding, competition with immobilised ligand	1 µM	1.8%
Nc1ncc2c(n1)-c1c([nH]c3ccc(C#CC4CC4)cc13)CCCC2	FLT3 R834Q	binding, competition with immobilised ligand	1 µM	79%
CN1CCN(c2ccc(Nc3nccc(-c4ccccc4)n3)cc2C(F)(F)F)CC1	FLT3 K663Q	binding	10 µM	0.35%
NS(=O)(=O)c1cc(NC(=O)C2(c3ccccc3Cl)CC2)ccc1Oc1cccc(Cl)c1	FLT3 D835Y	cell-free assay, competition with immobilised ligand	1 µM	100%
COc1ccnn2ncc(-c3ccnc(N(C)C)n3)c12	FLT3 R834Q	binding	1 µM	87%
C[C@@H]1CN(c2ccc3ncc(-c4ccc5[nH]nc(C6CC6)c5c4)n3n2)C[C@H](C)O1	FLT3	binding, competition with immobilised ligand	0.5 µM	3%
COc1cnc(Nc2cccc(S(N)(=O)=O)c2)nc1N1CCN(c2ccccc2)C(=O)C1	FLT3 N841I	binding, competition with immobilised ligand	1 µM	96%
N[C@H]1CCN(c2nccc(-c3cnn4ncccc34)n2)C1	FLT3 N841I	binding	1 µM	84%
CCN1CCN(Cc2ccc(C(=O)Nc3ccc(C)c(Oc4ccc5c(c4)CC(=O)N5)c3)cc2C(F)(F)F)CC1	FLT3 N841I	binding, competition with immobilised ligand	1 µM	81%
Cc1cnc(Nc2ccc(C(=O)N3CCC(N4CCCC4)CC3)cc2)nc1-c1cc2ccccc2s1	FLT3 autoinhibited	binding, competition with immobilised ligand	1 µM	9.5%
CNC(=O)[C@@H]1CC[C@@H](n2c(-c3ccc4cnccc4c3)nc3ccc(C(=O)NCc4cccc(C(N)=O)c4)cc32)C1	FLT3 K663Q	binding, competition with immobilised ligand	1 µM	99%
c1cnn2ncc(-c3ccnc(N4CCC45COC5)n3)c2c1	FLT3 D835H	binding	1 µM	64%
O=C(NC1CCC1)c1ccc2nc(-c3cccc(NS(=O)(=O)NCCN4CCCCC4)c3)cn2c1	Receptor-type tyrosine-protein kinase FLT3 (FLT3, Homo sapiens, UniProt P36888, D835V/ITD)	cell-free assay, competition with immobilised ligand	10 µM	37%
O=C(c1ccc(Nc2ncc(Cl)c(-c3ccc(Cl)s3)n2)cc1)N1CCC(N2CCCC2)CC1	FLT3 N841I	binding, competition with immobilised ligand	1 µM	0.4%

Compound	target	assay	conditions	remaining binding
CC1CCCN1c1nccc(-c2cnn3ncccc23)n1 (stereo not drawn)	FLT3 N841I	binding	1 µM	75%
O=C(c1ccc(Nc2nccc(-c3cc4ccccc4s3)n2)cc1)N1CCC(N2CCCC2)CC1	FLT3 D835H	binding, competition with immobilised ligand	1 µM	29%
CN(C)c1nccc(-c2cnc3ncccn23)n1	FLT3 autoinhibited	binding	1 µM	72%
CNC(=O)Nc1ccc2c(c1)[C@@]1(CC2)OC(=O)N(CC(=O)N(Cc2ccc(F)cc2)[C@@H](C)C(F)(F)F)C1=O	FLT3 D835V	cell-free assay, competition with immobilised ligand	1 µM	81%
COc1ncc2cc3ccccc3nc2c1C#N	FLT3 R834Q	cell-free assay, competition with immobilised ligand	5 µM	92%
C[C@H](c1cccc(C#N)c1)n1cc(Cl)cc(C(N)=O)c1=N	FLT3 R834Q	cell-free assay, competition with immobilised ligand	1 µM	100%
O=C(NCC1CCOCC1)c1n[nH]cc1NC(=O)c1c(F)cccc1F	FLT3 D835H	binding, competition with immobilised ligand	1 µM	98%
CN1CCN(c2ccc(Nc3nccc(-c4cccc([N+](=O)[O-])c4)n3)cc2C(F)(F)F)CC1	FLT3 K663Q	binding	10 µM	0.2%
COc1cnc(Nc2cccc(S(N)(=O)=O)c2)nc1N1CCN(c2ccccc2)CC1	FLT3 K663Q	binding, competition with immobilised ligand	1 µM	36%
O=C(NCCCN1CCOCC1)c1ccc(Nc2nccc(-c3cc4ccccc4s3)n2)cc1	FLT3 D835H	binding, competition with immobilised ligand	1 µM	30%
C=CC(=O)N1CCC(C(=O)NCC(=O)N2CCN(c3nc(-c4cnc(N)nc4C(F)F)nc(N4CCOCC4)n3)CC2)CC1	FLT3 D835Y	binding, competition with immobilised ligand	1 µM	99%
O=C(Nc1c[nH]nc1C(=O)NC1CCNCC1)c1cc(F)cc(F)c1	FLT3 autoinhibited	binding, competition with immobilised ligand	1 µM	85%
CC(C)CC(=O)N1CCc2nc(-c3ccc(Br)cc3)nc(N(C)Cc3ccccc3)c2C1	FLT3 K663Q	cell-free assay, competition with immobilised ligand	0.1 µM	100%
c1cncc(-c2cccc(Nc3nccc(NC4CCCCC4)n3)c2)c1	FLT3 D835H	binding, competition with immobilised ligand	10 µM	1.6%
Cc1c(C(=O)O)cc(-c2ccc(C3CCNCC3)cc2)c2ccc(-c3ccc(C(F)(F)F)cc3)cc12	FLT3	binding, competition with immobilised ligand	1 µM	100%
C[C@@H]1CCN(c2nccc(-c3cnn4ncccc34)n2)C1	FLT3 R834Q	binding	1 µM	71%
C[C@H](c1ccc(F)cc1)N(Cc1cccc(C(=O)O)c1)C(=O)c1cnc2ccccc2c1	FLT3 D835V	cell-free assay, competition with immobilised ligand	1 µM	98%
C[C@@H](c1ccc(-n2cnc3c(N)ncnc32)cc1)N1CCc2nn(C)c(Cc3ccccc3)c2C1=O	FLT3 autoinhibited	binding, competition with immobilised ligand	0.1 µM	84%
